ChEMBL document CHEMBL1145983, “Novel indolyl aryl sulfones active against HIV-1 carrying NNRTI resistance mutations: synthesis and SAR studies” (J Med Chem, 2003)
pEC50: −log10 of the molar value.

Assays:
[1] = tested on: Human immunodeficiency virus 1; assay: Anti-HIV activity protecting MT-4 cells from HIV-1 induced cytopathogenicity; type: functional, organism-based; conditions: Human immunodeficiency virus 1, MT4
MT4 = assay: Cytotoxicity, reducing the vaiability of mock-infected cells; type: functional; conditions: Homo sapiens
[2] = tested on: Human immunodeficiency virus 1; assay: Selectivity ratio of CC50/EC50; type: functional
Method in brief: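 Ratio of CC50 (MTT viability of mock-infected MT-4 cells) to EC50 (MTT-based 50% protection of HIV-1-infected MT-4 cells from cytopathicity), both determined in parallel.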

SMILES	pEC50 [1]	CC50 (MT4) [µM]	Selectivity index [2]
Cc1cc(C)cc(S(=O)(=O)c2c(C(N)=O)[nH]c3ccc(C(C)O)cc23)c1 (stereo not given)	7.60	> 200	>8000
NC(=O)c1[nH]c2ccc(Cl)cc2c1S(=O)(=O)c1cc(Cl)ccc1N	7.40	4.6	115
Cc1cc(C)cc(Sc2c(C(N)=O)[nH]c3ccc(Cl)cc23)c1	8.22	0.7	117
NC(=O)c1[nH]c2ccccc2c1Sc1ccccc1	5.85	14	10
CCOC(=O)c1[nH]c2ccccc2c1Sc1ccccc1	< 3.70	> 200	
NNC(=O)c1[nH]c2ccc(Cl)cc2c1Sc1cc(Cl)ccc1N	< 4.89	13	
CCOC(=O)c1[nH]c2ccccc2c1Sc1cc(Cl)ccc1N	< 3.70	> 200	
NNC(=O)c1[nH]c2ccc(Cl)cc2c1S(=O)(=O)c1ccc(Cl)cc1	6.70	> 200	>1000
NC(=O)c1[nH]c2ccc(Cl)cc2c1S(=O)(=O)c1c(Cl)cccc1Cl	7.00	40	400
Cc1cc(C)cc(S(=O)(=O)c2c(C(N)=O)[nH]c3ccc(Br)cc23)c1	8.70	18	9000
Cc1ccccc1Sc1c(C(N)=O)[nH]c2ccc(Cl)cc12	6.52	26	87
CCOC(=O)c1[nH]c2ccc(Cl)cc2c1S(=O)(=O)c1cc(Cl)ccc1N	5.72	> 200	105
Cc1ccc(Sc2c(C(N)=O)[nH]c3ccc(Cl)cc23)cc1	< 6.35	0.45	

Second part, led by results:

pEC50 [1]	SMILES	CC50 (MT4) [µM]	Selectivity index [2]
< 4.27	CC(C)OC(=O)c1cn(S(=O)(=O)c2ccccc2)c2ccccc12	54	
< 4.49	CCOC(=O)c1cn(S(=O)(=O)c2ccccc2)c2ccccc12	32	
5.60	CCOC(=O)c1[nH]c2ccccc2c1S(=O)(=O)c1cc(Cl)ccc1N	> 200	>91
< 4.12	O=S(=O)(c1ccccc1)n1ccc2cc(Cl)ccc21	75	
< 3.70	CC(C)OC(=O)c1cn(S(=O)(=O)c2ccccc2)c2ccc(Cl)cc12	> 200	
< 3.70	NC(=O)c1cn(S(=O)(=O)c2ccccc2)c2ccc(Cl)cc12	200	
< 3.70	CCOC(=O)c1cc2ccccc2n1S(=O)(=O)c1ccccc1[N+](=O)[O-]	> 200	
6.74	NC(=O)c1[nH]c2ccccc2c1S(=O)(=O)c1ccccc1	> 200	> 1110
< 4.49	NC(=O)c1cn(S(=O)(=O)c2ccccc2)c2ccccc12	32	
< 3.70	CCOC(=O)c1cc2cc(Cl)ccc2n1S(=O)(=O)c1ccc(Cl)cc1	> 200	
< 3.82	O=S(=O)(c1ccccc1)n1ccc2ccccc21	150	
< 4.00	CCOC(=O)c1cc2ccccc2n1S(=O)(=O)c1cc(Cl)ccc1[N+](=O)[O-]	> 100	
< 3.70	NNC(=O)c1cc2ccccc2n1S(=O)(=O)c1ccccc1	> 200	
< 4.38	CCOC(=O)c1cn(S(=O)(=O)c2ccccc2)c2ccc(Cl)cc12	42	
< 3.70	CCOC(=O)c1[nH]c2ccc(Cl)cc2c1S(=O)(=O)c1ccccc1N	> 200	
< 3.70	CCOC(=O)c1cc2cc(Cl)ccc2n1S(=O)(=O)c1ccccc1	> 200	
4.82	NC(=O)c1cc2ccccc2n1S(=O)(=O)c1ccccc1	> 200	
< 4.51	CCOC(=O)c1cc2cc(Cl)ccc2n1S(=O)(=O)c1cc(Cl)ccc1[N+](=O)[O-]	31	
< 3.70	CCOC(=O)c1cc2ccccc2n1S(=O)(=O)c1ccccc1	> 200	
